pEC50, pIC50: −log10 of the molar value. The source made the active and inactive calls. The rule behind the calls is not given here.
What was measured:
[1] = biological target: T1, Oxysterols receptor LXR-alpha (Homo sapiens, UniProt Q13133); test: Transactivation of recombinant GAL4-fused human LXRalpha LBD (163 to 447 residues) expressed in human L02 cells measured after 24 hrs by luciferase reporter gene assay; type: cell-based
T1 sequence (Q13133 whole entry): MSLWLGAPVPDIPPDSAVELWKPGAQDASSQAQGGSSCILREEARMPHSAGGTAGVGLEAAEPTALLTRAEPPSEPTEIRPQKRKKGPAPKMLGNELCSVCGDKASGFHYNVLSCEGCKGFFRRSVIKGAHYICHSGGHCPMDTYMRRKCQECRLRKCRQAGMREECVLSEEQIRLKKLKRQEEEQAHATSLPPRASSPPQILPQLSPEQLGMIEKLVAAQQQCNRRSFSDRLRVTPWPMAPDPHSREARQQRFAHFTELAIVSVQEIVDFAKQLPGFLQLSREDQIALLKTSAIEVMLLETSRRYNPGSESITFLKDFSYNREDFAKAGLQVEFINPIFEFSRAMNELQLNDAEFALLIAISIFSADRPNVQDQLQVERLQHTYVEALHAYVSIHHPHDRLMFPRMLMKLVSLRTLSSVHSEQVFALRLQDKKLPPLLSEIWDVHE

[2] = biological target: T2, Tyrosine-protein phosphatase non-receptor type 2 (Homo sapiens, UniProt P17706); test: Inhibition of recombinant human TCPTP expressed in Escherichia coli […] preincubated for 15 mins followed by substrate addition and measured after 60 mins
T2 sequence (P17706 whole entry): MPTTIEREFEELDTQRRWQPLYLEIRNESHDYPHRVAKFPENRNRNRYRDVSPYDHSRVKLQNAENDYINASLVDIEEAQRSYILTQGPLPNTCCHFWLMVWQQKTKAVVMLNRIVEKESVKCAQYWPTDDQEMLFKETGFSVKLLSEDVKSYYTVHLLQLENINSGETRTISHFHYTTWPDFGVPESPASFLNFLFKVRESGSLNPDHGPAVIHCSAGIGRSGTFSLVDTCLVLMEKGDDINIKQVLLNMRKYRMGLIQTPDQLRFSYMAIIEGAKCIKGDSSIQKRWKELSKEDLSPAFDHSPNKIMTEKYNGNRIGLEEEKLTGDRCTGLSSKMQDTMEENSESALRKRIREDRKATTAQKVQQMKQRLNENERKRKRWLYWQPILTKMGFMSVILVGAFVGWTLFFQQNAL
Procedure, shortened: (§1)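 Recombinant human phosphatases were expressed in E. coli and purified. Enzyme and compound were preincubated for 15 min at room temperature in pH 6.5 buffer (50 mM HEPES, 100 mM NaCl, 1 mM EDTA, 1 mM DTT). Buffer containing 50 mM pNPP was then added and the mix incubated for 60 min at 37 °C. Product p-nitrophenol was read at 405 nm. Assays were run in triplicate and IC50 derived.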

[3] = biological target: Tyrosine-protein phosphatase non-receptor type 6 (Homo sapiens, UniProt P29350); test: Inhibition of recombinant human SHP1 expressed in Escherichia coli […] preincubated for 15 mins followed by substrate addition and measured after 60 mins; procedure, shortened: as §1
[4] = biological target: T3, Tyrosine-protein phosphatase non-receptor type 11 (Homo sapiens, UniProt Q06124); test: Inhibition of recombinant human SHP2 expressed in Escherichia coli […] preincubated for 15 mins followed by substrate addition and measured after 60 mins; procedure, shortened: as §1
T3 sequence (Q06124 whole entry): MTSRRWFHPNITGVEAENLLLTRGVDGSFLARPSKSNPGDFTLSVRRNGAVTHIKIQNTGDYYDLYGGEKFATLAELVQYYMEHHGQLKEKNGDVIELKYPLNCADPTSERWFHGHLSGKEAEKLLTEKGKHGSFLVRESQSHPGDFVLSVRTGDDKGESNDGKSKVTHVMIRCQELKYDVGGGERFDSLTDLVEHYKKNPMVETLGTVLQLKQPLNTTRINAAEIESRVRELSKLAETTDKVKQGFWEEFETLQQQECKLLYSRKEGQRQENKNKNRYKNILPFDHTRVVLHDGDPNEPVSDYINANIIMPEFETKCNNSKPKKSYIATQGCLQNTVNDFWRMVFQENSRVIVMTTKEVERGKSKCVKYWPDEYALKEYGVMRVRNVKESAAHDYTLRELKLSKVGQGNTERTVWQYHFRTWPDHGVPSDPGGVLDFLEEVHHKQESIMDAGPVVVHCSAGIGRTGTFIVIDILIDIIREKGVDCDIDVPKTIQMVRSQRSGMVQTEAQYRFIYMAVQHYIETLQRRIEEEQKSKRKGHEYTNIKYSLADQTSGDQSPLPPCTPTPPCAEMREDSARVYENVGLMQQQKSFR

[5] = biological target: T4, Tyrosine-protein phosphatase non-receptor type 9 (Homo sapiens, UniProt P43378); test: Inhibition of recombinant human MEG2 expressed in Escherichia coli […] preincubated for 15 mins followed by substrate addition and measured after 60 mins; procedure, shortened: as §1
T4 sequence (P43378 whole entry): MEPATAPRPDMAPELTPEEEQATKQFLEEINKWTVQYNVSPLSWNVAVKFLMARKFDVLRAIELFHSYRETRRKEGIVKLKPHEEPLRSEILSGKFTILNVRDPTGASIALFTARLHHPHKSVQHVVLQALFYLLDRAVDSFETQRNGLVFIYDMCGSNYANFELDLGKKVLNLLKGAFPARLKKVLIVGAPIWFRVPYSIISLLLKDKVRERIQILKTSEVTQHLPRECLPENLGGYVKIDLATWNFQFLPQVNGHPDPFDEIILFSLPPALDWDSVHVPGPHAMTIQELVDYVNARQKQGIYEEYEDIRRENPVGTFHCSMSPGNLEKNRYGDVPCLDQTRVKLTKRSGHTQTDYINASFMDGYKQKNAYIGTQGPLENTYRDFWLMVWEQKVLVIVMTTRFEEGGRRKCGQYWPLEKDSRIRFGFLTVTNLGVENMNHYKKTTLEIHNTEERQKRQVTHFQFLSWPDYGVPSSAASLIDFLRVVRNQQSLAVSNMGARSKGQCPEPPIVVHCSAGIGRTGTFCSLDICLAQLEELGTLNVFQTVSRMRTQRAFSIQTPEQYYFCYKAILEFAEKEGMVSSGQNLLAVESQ

[6] = biological target: T5, Tyrosine-protein phosphatase non-receptor type 1 (Homo sapiens, UniProt P18031); test: Inhibition of recombinant human PTP1B expressed in Escherichia coli […] preincubated for 15 mins followed by substrate addition and measured after 60 mins; procedure, shortened: as §1
T5 sequence (P18031 whole entry): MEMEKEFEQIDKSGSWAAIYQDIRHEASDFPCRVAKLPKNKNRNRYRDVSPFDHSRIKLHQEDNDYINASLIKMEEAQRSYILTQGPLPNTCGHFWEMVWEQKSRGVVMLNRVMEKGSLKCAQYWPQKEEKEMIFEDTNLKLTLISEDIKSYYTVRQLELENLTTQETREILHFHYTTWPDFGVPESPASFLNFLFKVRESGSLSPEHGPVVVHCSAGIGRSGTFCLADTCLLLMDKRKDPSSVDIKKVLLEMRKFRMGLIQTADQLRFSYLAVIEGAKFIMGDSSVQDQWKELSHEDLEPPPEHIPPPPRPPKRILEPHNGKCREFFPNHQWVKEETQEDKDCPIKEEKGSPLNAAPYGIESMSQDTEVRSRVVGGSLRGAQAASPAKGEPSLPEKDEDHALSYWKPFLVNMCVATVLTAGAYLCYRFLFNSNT

[7] = biological target: Indoleamine 2,3-dioxygenase 1 (Homo sapiens, UniProt P14902); test: Inhibition of recombinant human IDO1 expressed in Escherichia coli […] preincubated for 15 mins followed by substrate addition and measured after 60 mins
[8] = biological target: L-lactate dehydrogenase A chain (Homo sapiens) (UniProt P00338); test: Inhibition of recombinant human LDHA expressed in Escherichia coli […] preincubated for 15 mins followed by substrate addition and measured after 60 mins
Curvularia australiensis = test: Antifungal activity against Curvularia australiensis BY01 assessed as growth inhibition at 0.6 mM measured after 48 hrs by microbroth dilution method; type: functional; settings: BY01, 48 h, read-out: GI
Procedure, shortened: (§2)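 Fungi were grown on PDA plates for 6−8 days at 30 °C, then the mycelia were moved into PD medium and filtered through cotton to give a spore suspension. Each well held PD medium, sample from a 10 mg/mL DMSO stock at about 0.6 mM, and spores (1 × 10^6 CFU). DMSO served as the negative control. OD600 was read at 0 and 48 h at 28 °C and percent growth inhibition calculated.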

[9] = tested on: Colletotrichum gloeosporioides; test: Antifungal activity against Colletotrichum gloeosporioides HNM 1003 assessed as growth inhibition at 0.6 mM measured after 48 hrs by microbroth dilution method; type: functional; settings: HNM 1003, 48 h, read-out: GI; procedure, shortened: as §2
Fusarium oxysporum = test: Antifungal activity against Fusarium oxysporum HNM 1003 assessed as growth inhibition at 0.6 mM measured after 48 hrs by microbroth dilution method; type: functional; settings: HNM 1003, 48 h, read-out: GI; procedure, shortened: as §2
Pyricularia oryzae = test: Antifungal activity against Pyricularia oryzae HNM 1003 assessed as growth inhibition at 0.6 mM measured after 48 hrs by microbroth dilution method; type: functional; settings: HNM 1003, 48 h, read-out: GI

Tyrosine-protein phosphatase non-receptor type 6, sequence (P29350 whole entry): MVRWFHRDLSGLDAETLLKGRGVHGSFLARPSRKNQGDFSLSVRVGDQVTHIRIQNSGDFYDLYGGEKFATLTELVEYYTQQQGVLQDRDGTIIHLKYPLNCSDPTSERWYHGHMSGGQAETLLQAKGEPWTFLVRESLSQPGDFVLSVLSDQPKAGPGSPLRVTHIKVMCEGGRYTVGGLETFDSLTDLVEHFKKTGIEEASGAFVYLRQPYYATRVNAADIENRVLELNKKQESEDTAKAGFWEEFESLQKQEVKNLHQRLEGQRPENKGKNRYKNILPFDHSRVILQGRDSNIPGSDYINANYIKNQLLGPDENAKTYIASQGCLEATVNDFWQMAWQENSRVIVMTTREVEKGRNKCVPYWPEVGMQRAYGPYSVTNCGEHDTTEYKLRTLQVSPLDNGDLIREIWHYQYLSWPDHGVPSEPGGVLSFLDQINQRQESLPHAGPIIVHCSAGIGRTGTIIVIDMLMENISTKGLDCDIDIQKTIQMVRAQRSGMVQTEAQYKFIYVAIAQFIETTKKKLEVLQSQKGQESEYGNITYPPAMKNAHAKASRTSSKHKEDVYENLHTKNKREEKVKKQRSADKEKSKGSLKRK
Indoleamine 2,3-dioxygenase 1, sequence (P14902 whole entry): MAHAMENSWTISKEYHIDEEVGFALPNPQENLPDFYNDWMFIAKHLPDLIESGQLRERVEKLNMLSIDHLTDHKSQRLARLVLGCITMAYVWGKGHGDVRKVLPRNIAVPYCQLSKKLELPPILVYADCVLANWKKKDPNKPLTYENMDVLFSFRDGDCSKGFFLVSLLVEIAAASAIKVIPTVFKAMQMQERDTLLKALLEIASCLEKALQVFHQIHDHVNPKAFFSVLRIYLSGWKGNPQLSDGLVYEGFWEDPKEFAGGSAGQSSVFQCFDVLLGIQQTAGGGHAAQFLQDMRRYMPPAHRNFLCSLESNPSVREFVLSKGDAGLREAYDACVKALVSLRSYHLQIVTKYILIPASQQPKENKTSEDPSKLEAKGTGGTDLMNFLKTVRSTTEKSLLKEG

In the case of `C[C@@H]1C(=O)N/C(=C\c2ccccc2)c2nc3c(O)cccc3c(=O)n21`, the pEC50 [1] was 5.77, the pIC50 [2] was 4.06 to 4.85 and the pIC50 [3] was 4.06 to 4.85. It also gave a pIC50 [4] of 4.06 to 4.85, a pIC50 [5] of 4.06 to 4.85 and a pIC50 [6] of 4.06 to 4.85. The pIC50 [7] was 4.06 to 4.85, the inhibition [8] was “inactive” and the inhibition of growth at 600 µM (Curvularia australiensis) was under 50%. For the same compound, the inhibition of growth at 600 µM [9] was under 50%, the inhibition of growth at 600 µM (Fusarium oxysporum) was under 50% and the inhibition of growth at 600 µM (Pyricularia oryzae) was under 50%.

From ChEMBL document CHEMBL4392864, “Diketopiperazine-Type Alkaloids from a Deep-Sea-Derived Aspergillus puniceus Fungus and Their Effects on Liver X Receptor α” (J Nat Prod, 2019)
